Experimental data taken from ChEMBL document CHEMBL1932971, “Synthesis of uriedo and thiouriedo derivatives of peptide conjugated heterocycles - A new class of promising antimicrobials” (2012).
Converted amounts (≈) assume the structure as drawn. Peptide text beside a SMILES is read from it. * marks the point of attachment. Piperazinyl(4-(2,3-Cl2Ph)) = Clc1cccc(N2CCN(*)CC2)c1Cl; Thiocarbamoyl(N-4-ClPh) = S=C(Nc1ccc(Cl)cc1)*; X1 = Fc1ccc2c(C3CCN(*)CC3)noc2c1

How the values were obtained:
Format in all cases: functional
[1] = system: Klebsiella pneumoniae; assay: Antibacterial activity against Klebsiella pneumoniae at 30 ug/ml after 24 hrs by agar well diffusion method; conditions: read-out: DIZ
In short: (§1)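 Agar well diffusion. Inocula were grown in nutrient broth at 37 °C for 24 h, then subcultured in nutrient broth at room temperature. Compounds were made as a 1 mg/mL DMSO stock and diluted to 30 µg/mL final. Nutrient agar plates were spread-inoculated and 6 mm wells each got 0.1 mL. Controls were amoxicillin (reference) and DMSO (negative). Incubation was 24 h at 37 °C. Inhibition zone was measured in mm as the mean of three determinations.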

[2] = system: Fusarium oxysporum; assay: Antifungal activity against Fusarium oxysporum after 72 hrs by microdilution method
[3] = system: Escherichia coli; assay: Antibacterial activity against Escherichia coli after 24 hrs by microdilution method
[4] = system: Xanthomonas oryzae; assay: Antibacterial activity against Xanthomonas oryzae after 24 hrs by microdilution method
[5] = system: Fusarium oxysporum; assay: Antifungal activity against Fusarium oxysporum at 30 ug/ml after 72 hrs by agar well diffusion method; conditions: read-out: DIZ
In short: (§2)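 Fungal well diffusion. Inocula were subcultured in nutrient broth for one day, then spread on solidified medium. Compounds were made as a 1 mg/mL DMSO stock and diluted to 30 µg/mL final. Each 6 mm well got 0.1 mL. Controls were bavistin (reference) and DMSO (negative). Plates stood for 3 days at room temperature. Inhibition zone was measured in mm as the mean of three determinations.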

[6] = system: Aspergillus niger; assay: Antifungal activity against Aspergillus niger at 30 ug/ml after 72 hrs by agar well diffusion method; conditions: read-out: DIZ; in short: as §2
[7] = system: Klebsiella pneumoniae; assay: Antibacterial activity against Klebsiella pneumoniae after 24 hrs by microdilution method
[8] = system: Staphylococcus aureus; assay: Antibacterial activity against coagulase-positive Staphylococcus aureus after 24 hrs by microdilution method
[9] = system: Aspergillus flavus; assay: Antifungal activity against Aspergillus flavus after 72 hrs by microdilution method
[10] = system: Xanthomonas oryzae; assay: Antibacterial activity against Xanthomonas oryzae at 30 ug/ml after 24 hrs by agar well diffusion method; conditions: read-out: DIZ
[11] = system: Aspergillus flavus; assay: Antifungal activity against Aspergillus flavus at 30 ug/ml after 72 hrs by agar well diffusion method; conditions: read-out: DIZ; in short: as §2
[12] = system: Staphylococcus aureus; assay: Antibacterial activity against coagulase-positive Staphylococcus aureus at 30 ug/ml after 24 hrs by agar well diffusion method; conditions: read-out: DIZ; in short: as §1
[13] = system: Escherichia coli; assay: Antibacterial activity against Escherichia coli at 30 ug/ml after 24 hrs by agar well diffusion method; conditions: read-out: DIZ; in short: as §1
[14] = system: Aspergillus niger; assay: Antifungal activity against Aspergillus niger after 72 hrs by microdilution method

Compound	zone of inhibition at 30 µg/mL [1] [mm]	MIC [2] [µg/mL]	MIC [3] [µg/mL]	MIC [4] [µg/mL]	zone of inhibition at 30 µg/mL [5] [mm]	zone of inhibition at 30 µg/mL [6] [mm]	MIC [7] [µg/mL]	MIC [8] [µg/mL]	MIC [9] [µg/mL]	zone of inhibition at 30 µg/mL [10] [mm]	zone of inhibition at 30 µg/mL [11] [mm]	zone of inhibition at 30 µg/mL [12] [mm]	zone of inhibition at 30 µg/mL [13] [mm]	MIC [14] [µg/mL]
O=C(CNC(=S)Nc1ccc(Cl)cc1)N[C@@H](Cc1ccccc1)C(=O)NCC(=O)N[C@@H](Cc1ccccc1)C(=O)N1CCC[C@H]1C(=O)N1CCC(c2noc3cc(F)ccc23)CC1 ({Thiocarbamoyl(N-4-ClPh)}-GFGFP-X1)	34	5.75 (≈ 6.42 µM)	6 (≈ 6.7 µM)	6.25 (≈ 6.98 µM)	36	39	4.5 (≈ 5.03 µM)	5.75 (≈ 6.42 µM)	6 (≈ 6.7 µM)	36	32	32	35	4.5 (≈ 5.03 µM)
O=C(CNC(=S)Nc1ccc(Cl)cc1)N[C@@H](Cc1ccccc1)C(=O)NCC(=O)N[C@@H](Cc1ccccc1)C(=O)N1CCC[C@H]1C(=O)N1CCN(c2cccc(Cl)c2Cl)CC1 ({Thiocarbamoyl(N-4-ClPh)}-GFGFP-{Piperazinyl(4-(2,3-Cl2Ph))})	32	6.25 (≈ 6.9 µM)	6.75 (≈ 7.45 µM)	6.75 (≈ 7.45 µM)	31	34	5 (≈ 5.52 µM)	6.25 (≈ 6.9 µM)	6.5 (≈ 7.17 µM)	33	30	30	32	5 (≈ 5.52 µM)
CC(C)[C@H](NC(=O)CNC(=S)Nc1ccc(Cl)cc1)C(=O)NCC(=O)N[C@H](C(=O)N1CCC[C@H]1C(=O)N1CCC(c2noc3cc(F)ccc23)CC1)C(C)C ({Thiocarbamoyl(N-4-ClPh)}-GVGVP-X1)	30	8 (≈ 10 µM)	8.75 (≈ 10.9 µM)	8 (≈ 10 µM)	31	34	6.5 (≈ 8.13 µM)	8 (≈ 10 µM)	6.75 (≈ 8.44 µM)	32	30	28	31	6 (≈ 7.51 µM)
CC(C)[C@H](NC(=O)CNC(=S)Nc1ccc(Cl)cc1)C(=O)NCC(=O)N[C@H](C(=O)N1CCC[C@H]1C(=O)N1CCN(c2cccc(Cl)c2Cl)CC1)C(C)C ({Thiocarbamoyl(N-4-ClPh)}-GVGVP-{Piperazinyl(4-(2,3-Cl2Ph))})	24	8.75 (≈ 10.8 µM)	9.5 (≈ 11.7 µM)	8.75 (≈ 10.8 µM)	29	32	7 (≈ 8.64 µM)	9 (≈ 11.1 µM)	7.75 (≈ 9.56 µM)	31	24	26	29	6.75 (≈ 8.33 µM)
